Test results: publication PMC4038446 (Bioorganic & medicinal chemistry letters, 2012)

Target: T1, AKR1C3 (Homo sapiens, UniProt P42330)
T1 sequence (P42330 1-323): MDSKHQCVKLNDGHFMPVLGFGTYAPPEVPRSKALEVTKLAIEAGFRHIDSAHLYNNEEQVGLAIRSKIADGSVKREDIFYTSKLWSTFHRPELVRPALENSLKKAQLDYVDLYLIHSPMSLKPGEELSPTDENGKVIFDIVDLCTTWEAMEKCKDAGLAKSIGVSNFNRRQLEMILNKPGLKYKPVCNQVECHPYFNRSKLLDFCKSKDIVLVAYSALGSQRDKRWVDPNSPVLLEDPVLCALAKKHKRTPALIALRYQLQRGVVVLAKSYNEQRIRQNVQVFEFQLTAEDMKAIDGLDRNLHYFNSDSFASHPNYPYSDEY
Assay: primary inhibition assay
Type: biochemical
Settings: 10 µM compound, 1-acenaphthenol, NAD+, pH 9.0
Outline: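 Recombinant enzyme oxidises 1-acenaphthenol with 2.3 mM NAD+. Medium is 100 mM phosphate pH 9.0, 0.005% Triton X-114, 5% DMSO. […] Test compound is at 10 µM. NADH increase is read at 340 nm, and initial velocities are compared with compound-free controls. Values are the mean of two independent experiments.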

| AKR1C3 inhibition (%) | Structure (SMILES) |
| --- | --- |
| almost completely lost | CCCCOc1cccc(C(=O)Nc2ccc(Br)cc2C(=O)O)c1 [Compound 15] |
| almost completely lost | CCOc1cccc(C(=O)Nc2ccc(Br)cc2C(=O)O)c1 [Compound 14] |

| Structure (SMILES) | AKR1C3 inhibition (%) |
| --- | --- |
| O=C(Nc1ccc(Br)cc1C(=O)O)c1ccc(F)c([N+](=O)[O-])c1 [Compound 8] | no AKR1C3 isoform inhibition was observed |
